Screens: PubChem, Broad Institute
This is a sample that favours compounds with a hit; in the whole collection about 2.9% have one here.
DENV2 CPE: DENV2-induced cell death inhibition; 350,000 tested, 1.7% active; AID 651640; CPE inhibition, % at 9.99 µM; DENV2-infected cells, cytopathic effect rescue, plate reader; in the data active = CPE inhibition above about 20%, passing the limit was not always enough; inconclusive = no clear call, values can overlap the other calls; tested in BHK-21 cells
CAL PDZ FP-1: human CAL PDZ-peptide interaction inhibition | purified CAL PDZ, TMR-peptide fluorescence polarization, 1 h | inhibition, % at 20 µM | 330,000 tested, 0.02% active;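 active = highest replicate inhibition of at least 40%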
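Control set: unlabelled peptide and DMSO controls / Material: purified CerCALP PDZ construct / Timing: 1 h incubation at room temperature before polarization reading / Doses: 20 µM, one dose / Detection: fluorescence polarization (mP)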
SIRT5 block: blocks human SIRT5 desuccinylation of peptide; Purified SirT5, succinyl-peptide AMC, trypsin-coupled fluorescence; inhibition, % at 15 µM; 330,000 tested, 1.1% active; AID 652115; in the data active = inhibition above about 15%; inconclusive = no clear call, values can overlap the other calls
Target sequence (Q9NXA8 whole entry, looked up): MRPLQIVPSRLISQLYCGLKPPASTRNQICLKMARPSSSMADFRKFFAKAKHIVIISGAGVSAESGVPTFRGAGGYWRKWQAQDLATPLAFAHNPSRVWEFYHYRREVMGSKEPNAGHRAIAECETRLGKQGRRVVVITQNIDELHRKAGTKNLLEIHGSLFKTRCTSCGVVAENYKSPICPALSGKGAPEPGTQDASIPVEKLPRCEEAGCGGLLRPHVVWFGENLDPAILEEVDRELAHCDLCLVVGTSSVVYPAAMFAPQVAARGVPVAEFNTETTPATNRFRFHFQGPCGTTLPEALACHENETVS
S100A4 MyoIIA: S100A4-myosin IIA interaction inhibition | S100A4/TAMRA-MyoIIA peptide fluorescence polarization | AID 652163 | P26447 | 360,000 tested, 0.14% active | inhibition, % at 10.7 µM;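 active = mean inhibition of at least 70% across replicates, with every replicate also reaching that level; inconclusive = mean inhibition reaches 70% but some replicates fall short; inactive = mean inhibition below 70%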
Target sequence (P26447 whole entry, looked up): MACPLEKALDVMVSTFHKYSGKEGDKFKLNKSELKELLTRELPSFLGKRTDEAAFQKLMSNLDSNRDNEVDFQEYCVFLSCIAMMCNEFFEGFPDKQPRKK
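Material: S100A4 monomer (human). Medium: Calcium-containing HEPES buffer, pH 7.2. Probe or stimulus: labelled myosin peptide probe, 5 nM. Compound dosing: one concentration per compound. Timing: polarization read 5 min after assay mix addition, stable 5–60 min. Benchmarks: DMSO as neutral control, TFP as positive control.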
ERAP1 HTS inh: ERAP1 (human) enzyme inhibition | Q9NZ08 | recombinant ERAP1, Leu-AMC fluorescence, 60 min | inhibition, % at 10.7 µM | 340,000 tested, 0.15% active | AID 652197;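 active = mean replicate inhibition of at least 30%, or all replicates individually reaching that 30% level; inactive = mean below 30% and not every replicate reaching it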
CAL PDZ FP-2: CAL PDZ (human) peptide binding inhibition; AID 602252; Q9HD26; purified CAL PDZ, TMR-peptide fluorescence polarization, 1 h; inhibition, % at 24.9 µM; 300,000 tested, 0.92% active;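 active = mean inhibition of at least 30% with at least half of replicates also reaching 30%; inconclusive = no clear call, values can overlap the other calls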
Numbers stand for hits; . = inactive; ? = inconclusive; / = not tested or not shown; + = active, no number; ! = not active in a repeat.

SMILES | DENV2 CPE | CAL PDZ FP-1 | SIRT5 block | S100A4 MyoIIA | ERAP1 HTS inh | CAL PDZ FP-2
CCOC(=O)c1sc2nc(C)nc(SCC(=O)NC3CCS(=O)(=O)C3)c2c1C (centres undefined) | . | . | . | . | . | .
C[C@H](NC(=O)N1CCn2c1nc1ccccc12)C(=O)N1CCCCC1 | . | . | . | . | . | 42
Cc1ccc(NC(=S)NC(=O)c2cncc(Br)c2)cc1Cl | . | / | 29.2 | . | / | /
COc1ccc(NC(=O)Nc2ccc3c(c2)C(=O)N([C@@H](C)CO)C[C@@H](C)[C@@H](CN(C)C(=O)NC2CCCCC2)OCCCC[C@@H](C)O3)cc1 | . | / | . | . | . | /
CCCn1cc(S(=O)(=O)c2ccc(C)cc2)c(=O)c2cc(OC)ccc21 | . | . | . | . | . | .
Cc1oc2c(C)c3oc(=O)c(CCC(=O)NCCN4CCOCC4)c(C)c3cc2c1C | 29 | . | / | . | . | .
COc1ccc(NC(=O)N(C)C[C@@H]2Oc3c(NC(=O)c4cc(C)nn4C)cccc3C(=O)N([C@H](C)CO)C[C@@H]2C)cc1 | . | / | . | . | . | /
O=C(COC(=O)COc1ccc(Cl)cc1Cl)NC1CC1 | . | . | . | . | . | .
CO[C@H]1CN(C)C(=O)c2cc(NC(C)=O)ccc2OC[C@H](C)N(CCc2ccccc2)C[C@@H]1C | . | / | . | . | . | /
CNc1nc(NCc2ccccc2)c2sccc2n1 | . | / | 20 | . | . | /
C[C@@H]1CN([C@H](C)CO)C(=O)c2cc(-c3ccc(C#N)cc3)cnc2O[C@@H]1CN(C)C(=O)Nc1ccc(F)cc1 | . | / | . | . | . | /
C[C@@H]1CN([C@@H](C)CO)C(=O)c2cccc(NS(=O)(=O)c3cccs3)c2O[C@@H]1CN(C)CC1CCCCC1 | . | / | . | . | . | /
COCCNC(=S)N(CCCO)Cc1cc2cc3c(cc2[nH]c1=O)OCCO3 | . | . | . | . | . | .
C[C@@H]1CN([C@H](C)CO)C(=O)Cc2cc(NC(=O)CCC(F)(F)F)ccc2O[C@@H]1CN(C)S(=O)(=O)c1ccc(F)cc1 | . | / | . | . | . | /
C[C@H](CO)N1C[C@H](C)[C@H](CN(C)C(=O)Nc2cccc3ccccc23)Oc2c(NS(=O)(=O)c3cn(C)cn3)cccc2C1=O | . | / | . | . | . | /
N#C[C@@H]1N[C@H](CO)[C@@H]1c1ccc(C#Cc2ccccc2F)cc1 | . | / | . | . | . | /
CCCCn1c(N)c(N(CCOC)C(=O)c2cc(=O)[nH]c3ccccc23)c(=O)[nH]c1=O | 73.3 | . | . | . | . | .
C[C@@H]1CN([C@H](C)CO)C(=O)c2cc(NC(=O)NC3CCCCC3)ccc2O[C@@H](C)CCCCO[C@@H]1CN(C)Cc1ccc(Cl)c(Cl)c1 | . | / | 24 | . | . | /
COc1ccc(N(Cc2cc3cc(OC)ccc3[nH]c2=O)C(=O)C2CCCO2)cc1 (centres undefined) | / | . | / | / | / | /
O=C(C[C@@H]1CC[C@H]2[C@@H](COC[C@@H](O)CN2C(=O)c2cccnc2)O1)Nc1ccc(-c2ccccc2)cc1 | . | / | . | . | . | /
CCc1ccc(O)c(CNCCNCc2cc(CC)ccc2O)c1 | 73 | . | / | . | . | .
CCCn1c(SCC(=O)N2CCCC2)nc2c1c(=O)n(C)c(=O)n2C | / | . | / | / | / | .
COc1ccc(NC(=O)NNS(=O)(=O)c2cc(C)ccc2C)cc1OC | . | . | . | . | . | .
Cc1cc(Nc2ccccc2Cl)nc(-c2ccccc2O)n1 | . | / | . | . | . | 57.1
Cc1cccc(NC(=O)CN2C(=O)N/C(=C/c3cc(C)n(-c4ccncc4)c3C)C2=O)c1 | / | . | . | . | . | .
SMILES | DENV2 CPE | CAL PDZ FP-1 | SIRT5 block | S100A4 MyoIIA | ERAP1 HTS inh | CAL PDZ FP-2
COC(=O)C(Cc1csc2ccc(Cl)cc12)NC(=O)c1ccc(Cl)cc1 (centres undefined) | 96 | . | . | . | . | .
O=C(C[C@H]1C[C@H]2c3cc(NC(=O)Nc4ccc(C(F)(F)F)cc4)ccc3O[C@H]2[C@H](CO)O1)NCc1cc(F)ccc1F | . | / | . | . | . | /
NC(=O)c1ccsc1NC(=O)COC(=O)[C@@H]1CCCN1C(=O)c1cccs1 | 122 | . | . | . | . | .
C[C@@H]1CN([C@H](C)CO)C(=O)c2cc(NC(=O)Nc3ccccc3)ccc2O[C@H]1CN(C)Cc1ccc(Oc2ccccc2)cc1 | . | / | . | . | . | /
C[C@@H]1CN([C@@H](C)CO)C(=O)c2cc(NC(=O)Nc3ccc(C(F)(F)F)cc3)ccc2O[C@H]1CN(C)C | . | / | . | . | . | /
COc1ccc(/C=N/NC(=O)c2cnccn2)c(OC)c1OC | . | . | . | . | . | .
CCCn1c(SCC(=O)Nc2ccc3c(c2)OCO3)nc2c1c(=O)n(C)c(=O)n2C | / | . | 24.6 | . | . | .
COc1ccc(NC(=O)Nc2ccc3c(c2)C(=O)N([C@H](C)CO)C[C@H](C)[C@H](CN(C)S(=O)(=O)c2cccs2)OCCCC[C@@H](C)O3)cc1 | . | / | . | . | . | /
C/C=C/c1ccc2c(c1)O[C@H](CN(C)C(C)=O)[C@@H](C)CN([C@H](C)CO)S2(=O)=O | . | / | . | . | . | /
COc1ccc(-c2cc(C(=O)NCc3ccco3)c3ccccc3n2)cc1OC | . | . | . | . | . | 69
O=S1(=O)CCOC[C@H](Cc2ccccc2)N1Cc1cccc(F)c1 | 32 | . | / | . | / | .
C[C@@H]1CN([C@H](C)CO)C(=O)c2cccc(NS(=O)(=O)c3cccs3)c2O[C@H]1CN(C)Cc1ccccc1 | . | . | 26! | . | . | .
CCOC(=O)c1[nH]c2ccc(Br)cc2c1NC(=O)CCN1CCN(C(=O)OCC)CC1 | / | . | / | / | / | .
O=C(Nc1ccnn1C1CCN(C2CCC2)CC1)c1ccccc1 | . | . | . | . | . | 69
C[C@H](CO)N1C[C@H](C)[C@@H](CN(C)S(=O)(=O)c2ccccc2)OCCCC[C@H](C)Oc2ccc(NC(=O)Nc3ccc(F)cc3)cc2C1=O | 52 | / | . | . | . | /
O=C(Cc1ccncc1)NCC[C@@H]1CC[C@@H](NC(=O)Nc2cccc(F)c2)[C@H](CO)O1 | ? | / | . | . | . | /
COCCNC(=O)C[C@@H]1C[C@@H]2c3cc(NC(=O)C4CCOCC4)ccc3O[C@@H]2[C@H](CO)O1 | . | / | . | . | . | /
CC1CCCCN1C(=O)COC(=O)C1CCN(S(=O)(=O)c2ccc(Cl)c(C(F)(F)F)c2)CC1 (centres undefined) | 27 | . | . | . | . | .
CCOC(=O)/C=C1/SCC(=O)N1Cc1ccc(Br)cc1 | . | . | / | . | . | .
C[C@@H]1CCCCO[C@@H](CN(C)Cc2ccc(Cl)c(Cl)c2)[C@H](C)CN([C@@H](C)CO)C(=O)c2cc(NC(=O)NC3CCCCC3)ccc2O1 | ? | / | . | . | . | /
CC(=O)N(C)C[C@@H]1Oc2cc(C#CCC(C)C)ccc2S(=O)(=O)N([C@H](C)CO)C[C@@H]1C | . | / | . | 114.5 | . | /
C[C@@H]1CN([C@H](C)CO)C(=O)c2cccc(NC(=O)Nc3ccc(C(F)(F)F)cc3)c2O[C@@H]1CN(C)C(=O)NC1CCCCC1 | . | / | . | . | . | /
CC(=O)N1CC(=O)N2[C@H](CO)[C@@H](c3ccc(-c4ccc(C#N)cc4)cc3)[C@H]2C1 | . | / | . | 129 | . | /
